# Columns and labels:
# [1] = Inhibition of dog kidney Na+K+-ATPase assessed as hydrolysis of [32P]ATP; parameters: species or system Canis lupus familiaris
# How it was run: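 Dog kidney Na+,K+-ATPase, isolated and purified by the Jørgensen method. Enzyme activity was read as % hydrolysis of 32P-ATP with versus without test compound. IC50 was obtained by nonlinear least-squares curve fitting, as the mean of two or three experiments.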
# [2] = test system: Cavia porcellus; assay: Positive inotropic activity in guinea pig atria assessed as increase in […] at 0.16 ml/min, iv; type: functional
# [3] = organism: Cavia porcellus; assay: Positive inotropic activity in electrically driven guinea pig atria assessed as maximal concentration required to increase in […]; type: functional
# [4] = test system: Cavia porcellus; assay: Toxicity in guinea pig assessed as death at 0.16 ml/min, iv up to 90 mins; type: organism-based; details: in vivo, 1.5 h
# How it was run: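 Anesthetized guinea pigs with a jugular vein cannula and an intubated trachea for spontaneous respiration. After stabilization, drug was infused iv at 0.16 mL/min until death or for up to 90 min. Vehicle was DMSO diluted in physiological solution to 1% DMSO final. Read-out was +dP/dt_max. ED80 (dose raising +dP/dt_max by 80%) came from the dose–response, and the doses giving maximum inotropy and death were recorded, giving the lethal dose/ED80 ratio.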
# [5] = test system: Cavia porcellus; assay: Positive inotropic activity in iv dosed guinea pig atria assessed as concentration required to increase in […]; type: functional
SMILES,IC50 [1],other results
C[C@]12CC/C(=N\OCCN)C[C@@H]1[C@H](O[N+](=O)[O-])C[C@@H]1[C@@H]2CC[C@]2(C)C(=O)CC[C@@H]12,2900 nM,–
C[C@]12CC/C(=N\OCCN)C[C@@H]1[C@H](CO)C[C@@H]1[C@@H]2CC[C@]2(C)C(=O)CC[C@@H]12,1600 nM,–
COC(=O)/C=C1\C[C@@H]2[C@H](CC[C@]3(C)C(=O)CC[C@@H]23)[C@@]2(C)CC/C(=N\OCCN)C[C@H]12,64000 nM,–
COC[C@@H]1C[C@@H]2[C@H](CC[C@]3(C)C(=O)CC[C@@H]23)[C@@]2(C)CC/C(=N\OCCN)C[C@H]12,3000 nM,–
CNCCCO/N=C1\CC[C@@]2(C)[C@H](C1)C1(CC1)C[C@@H]1[C@@H]2CC[C@]2(C)C(=O)CC[C@@H]12,1300 nM,–
C[C@]12CC/C(=N\OCCN)C[C@@H]1[C@@H](C(N)=O)C[C@@H]1[C@@H]2CC[C@]2(C)C(=O)CC[C@@H]12,630 nM,–
CNCCCO/N=C1\CC[C@@]2(C)[C@H](C1)[C@@H](C)C[C@@H]1[C@@H]2CC[C@]2(C)C(=O)CC[C@@H]12.Cl,910 nM,Emax [2]: 213%; Activity [3]: 18 µM/g; Activity [4]: Non-toxic; ED80 [5]: 8.1 µM/g
C[C@]12CC/C(=N\O[C@@H]3CCNC3)C[C@@H]1C(=O)C[C@@H]1[C@@H]2CC[C@]2(C)C(=O)CC[C@@H]12,26 nM,–
C[C@]12CC/C(=N\OCCN)C[C@@H]1[C@@H](C(=O)O)C[C@@H]1[C@@H]2CC[C@]2(C)C(=O)CC[C@@H]12,16000 nM,–
CNCCCO/N=C1\CC[C@@]2(C)[C@H](C1)[C@@H](COC)C[C@@H]1[C@@H]2CC[C@]2(C)C(=O)CC[C@@H]12,2000 nM,–
C#C[C@H]1C[C@@H]2[C@H](CC[C@]3(C)C(=O)CC[C@@H]23)[C@@]2(C)CC/C(=N\OCCN)C[C@H]12.Cl,200 nM,Emax [2]: 163%; Activity [3]: 9.9 µM/g; Activity [4]: Non-toxic; ED80 [5]: 4.6 µM/g
C=C1C[C@@H]2[C@H](CC[C@]3(C)C(=O)CC[C@@H]23)[C@@]2(C)CC/C(=N\OCCCNC)C[C@H]12,570 nM,–
C[C@H]1C[C@@H]2[C@H](CC[C@]3(C)C(=O)CC[C@@H]23)[C@@]2(C)CC/C(=N\O[C@@H]3CCNC3)C[C@H]12,340 nM,–
C=C[C@H]1C[C@@H]2[C@H](CC[C@]3(C)C(=O)CC[C@@H]23)[C@@]2(C)CC/C(=N\OCCN)C[C@H]12,530 nM,–
C=CCO/N=C1\C[C@@H]2[C@H](CC[C@]3(C)C(=O)CC[C@@H]23)[C@@]2(C)CC/C(=N\OCCN)C[C@H]12,43000 nM,–
C[C@]12CC/C(=N\O[C@@H]3CCNC3)C[C@@H]1[C@@H](C(N)=O)C[C@@H]1[C@@H]2CC[C@]2(C)C(=O)CC[C@@H]12.Cl,140 nM,Emax [2]: 109%; Activity [3]: 8.8 µM/g; Activity [4]: Non-toxic; ED80 [5]: 2.2 µM/g
C[C@]12CC/C(=N\OCCN)C[C@@H]1[C@@H](C#N)C[C@@H]1[C@@H]2CC[C@]2(C)C(=O)CC[C@@H]12,1100 nM,–
CNCCCO/N=C1\CC[C@@]2(C)[C@H](C1)[C@@H](C(N)=O)C[C@@H]1[C@@H]2CC[C@]2(C)C(=O)CC[C@@H]12,1900 nM,–
CNCCCO/N=C1\CC[C@@]2(C)[C@H](C1)/C(=N/O)C[C@@H]1[C@@H]2CC[C@]2(C)C(=O)CC[C@@H]12.Cl,200 nM,Emax [2]: 158%; Activity [3]: 15 µM/g; Activity [4]: Non-toxic; ED80 [5]: 7.1 µM/g
CCO[C@H]1C[C@@H]2[C@H](CC[C@]3(C)C(=O)CC[C@@H]23)[C@@]2(C)CC/C(=N\OCCN)C[C@H]12,3100 nM,–
C[C@@H]1C[C@@H]2[C@H](CC[C@]3(C)C(=O)CC[C@@H]23)[C@@]2(C)CC/C(=N\OCCN)C[C@H]12,6000 nM,–
C[C@]12CC/C(=N\OCCN)C[C@@H]1/C(=C/CO)C[C@@H]1[C@@H]2CC[C@]2(C)C(=O)CC[C@@H]12,770 nM,–
C[C@]12CC/C(=N\O[C@@H]3CCNC3)C[C@@H]1C1(CC1)C[C@@H]1[C@@H]2CC[C@]2(C)C(=O)CC[C@@H]12,220 nM,–
C[C@]12CC/C(=N\OCCN)C[C@@H]1C1(CC1)C[C@@H]1[C@@H]2CC[C@]2(C)C(=O)CC[C@@H]12,850 nM,–
C#C[C@H]1C[C@@H]2[C@H](CC[C@]3(C)C(=O)CC[C@@H]23)[C@@]2(C)CC/C(=N\OCCCNC)C[C@H]12,1200 nM,–

SMILES,IC50 [1],other results
C[C@]12CC/C(=N\O[C@@H]3CCNC3)C[C@@H]1[C@@H](O[N+](=O)[O-])C[C@@H]1[C@@H]2CC[C@]2(C)C(=O)CC[C@@H]12,380 nM,–
CCO/N=C1\C[C@@H]2[C@H](CC[C@]3(C)C(=O)CC[C@@H]23)[C@@]2(C)CC/C(=N\OCCN)C[C@H]12,1700 nM,–
C#C[C@H]1C[C@@H]2[C@H](CC[C@]3(C)C(=O)CC[C@@H]23)[C@@]2(C)CC/C(=N\O[C@@H]3CCNC3)C[C@H]12.Cl,110 nM,Emax [2]: 147%; Activity [3]: 6 µM/g; Activity [4]: Non-toxic; ED80 [5]: 3.7 µM/g
CNCCCO/N=C1\CC[C@@]2(C)[C@H](C1)[C@@H](C(=O)OC)C[C@@H]1[C@@H]2CC[C@]2(C)C(=O)CC[C@@H]12,4000 nM,–
COC[C@H]1C[C@@H]2[C@H](CC[C@]3(C)C(=O)CC[C@@H]23)[C@@]2(C)CC/C(=N\OCCN)C[C@H]12,500 nM,–
C=C1C[C@@H]2[C@H](CC[C@]3(C)C(=O)CC[C@@H]23)[C@@]2(C)CC/C(=N\O[C@@H]3CCNC3)C[C@H]12,46 nM,–
CNCCCO/N=C1\CC[C@@]2(C)[C@H](C1)C(=O)C[C@@H]1[C@@H]2CC[C@]2(C)C(=O)CC[C@@H]12,250 nM,–
CO/N=C1\C[C@@H]2[C@H](CC[C@]3(C)C(=O)CC[C@@H]23)[C@@]2(C)CC/C(=N\O[C@@H]3CCNC3)C[C@H]12,18 nM,–
C=C1C[C@@H]2[C@H](CC[C@]3(C)C(=O)CC[C@@H]23)[C@@]2(C)CC/C(=N\OCCN)C[C@H]12,42 nM,–
C[C@]12CC/C(=N\OCCN)C[C@@H]1[C@@H](O)C[C@@H]1[C@@H]2CC[C@]2(C)C(=O)CC[C@@H]12,520 nM,–
CC(=O)N[C@H]1C[C@@H]2[C@H](CC[C@]3(C)C(=O)CC[C@@H]23)[C@@]2(C)CC/C(=N\OCCN)C[C@H]12,45000 nM,–
C[C@]12CC/C(=N\O[C@@H]3CCNC3)C[C@@H]1C(=C(F)F)C[C@@H]1[C@@H]2CC[C@]2(C)C(=O)CC[C@@H]12.Cl,21 nM,Emax [2]: 244%; Activity [3]: 18 µM/g; Activity [4]: Non-toxic; ED80 [5]: 6.7 µM/g
C[C@]12CC/C(=N\OCCN)C[C@@H]1[C@H](O)C[C@@H]1[C@@H]2CC[C@]2(C)C(=O)CC[C@@H]12,2100 nM,–
C[C@H]1C[C@@H]2[C@H](CC[C@]3(C)C(=O)CC[C@@H]23)[C@@]2(C)CC/C(=N\OCCN)C[C@H]12.Cl,300 nM,Emax [2]: 203%; Activity [3]: 5.8 µM/g; Activity [4]: Non-toxic; ED80 [5]: 3.1 µM/g
C[C@]12CC/C(=N\O[C@@H]3CCNC3)C[C@@H]1[C@@H](CO)C[C@@H]1[C@@H]2CC[C@]2(C)C(=O)CC[C@@H]12,26 nM,–
C[C@]12CC/C(=N\OCCN)C[C@@H]1[C@@H](CO)C[C@@H]1[C@@H]2CC[C@]2(C)C(=O)CC[C@@H]12.Cl,180 nM,Emax [2]: 166%; Activity [3]: 7.4 µM/g; Activity [4]: Non-toxic; ED80 [5]: 1.8 µM/g
CO/N=C1\C[C@@H]2[C@H](CC[C@]3(C)C(=O)CC[C@@H]23)[C@@]2(C)CC/C(=N\OCCN)C[C@H]12.Cl,17 nM,Emax [2]: 183%; Activity [3]: 5.8 µM/g; Activity [4]: Non-toxic; ED80 [5]: 2.4 µM/g
C/C=C1\C[C@@H]2[C@H](CC[C@]3(C)C(=O)CC[C@@H]23)[C@@]2(C)CC/C(=N\OCCN)C[C@H]12,1100 nM,–
CNCCCO/N=C1\CC[C@@]2(C)[C@H](C1)/C(=N/OC)C[C@@H]1[C@@H]2CC[C@]2(C)C(=O)CC[C@@H]12,330 nM,–
C[C@]12CC/C(=N\OCCN)C[C@@H]1C(=C(F)F)C[C@@H]1[C@@H]2CC[C@]2(C)C(=O)CC[C@@H]12,190 nM,–
C[C@]12CC/C(=N\OCCN)C[C@@H]1[C@]1(CO1)C[C@@H]1[C@@H]2CC[C@]2(C)C(=O)CC[C@@H]12,870 nM,–
CO[C@@H]1C[C@@H]2[C@H](CC[C@]3(C)C(=O)CC[C@@H]23)[C@@]2(C)CC/C(=N\OCCN)C[C@H]12,1500 nM,–
COC(=O)[C@H]1C[C@@H]2[C@H](CC[C@]3(C)C(=O)CC[C@@H]23)[C@@]2(C)CC/C(=N\OCCN)C[C@H]12,410 nM,–
C[C@]12CC/C(=N\OCCN)C[C@@H]1[C@@]1(CO1)C[C@@H]1[C@@H]2CC[C@]2(C)C(=O)CC[C@@H]12,910 nM,–
C[C@]12CC/C(=N\OCCN)C[C@@H]1/C(=C/C#N)C[C@@H]1[C@@H]2CC[C@]2(C)C(=O)CC[C@@H]12,1700 nM,–

# — ChEMBL document CHEMBL1165977, “Novel analogues of Istaroxime, a potent inhibitor of Na(+),K(+)-ATPase: Synthesis, structure-activity relationship and 3D-quantitative structure-activity relationship of derivatives at position 6 on the androstane scaffold” (Bioorg Med Chem, 2010)
